Bioassay records from PubChem.
Only some compounds are listed: those with a hit (about 2.4% of all), similar ones and a draw of the others.
STEP inh – inhibitors of human striatal-enriched phosphatase STEP | P54829 | AID 588621 | hit rate 0.25% among 360,000 | inhibition, % at 20 µM | recombinant STEP, OMFP fluorogenic substrate, fluorescence;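 active = inhibition at 20 µM, scaled per plate between control wells, above about 37%, limit read from the data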;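 note: 0% = DMSO with enzyme and substrate and 100% = substrate only without enzyme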
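System: STEP phosphatase, cell-free reaction; Buffer or medium: Bis-Tris pH 6.0 buffer with DTT, detergent; Incubation: 20 min at room temperature, dark; Measured by: fluorescence, 480/540 nm.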
NadD block – NadD (S. aureus) enzyme inhibition; purified NadD enzyme, colorimetric absorbance read-out; inhibition, % at 20 µM; hit rate 0.78% among 360,000; in the data active = inhibition above about 26%
SUMO1 PPI mod – alters human SUMO1 binding to SIM partners | P63165 | SUMO1 binding to a labelled peptide, TR-FRET, 1 h | inhibition, % at 20 µM | hit rate 0.33% among 360,000; in the data active = inhibition above about 37%
Target sequence (P63165 whole entry, looked up): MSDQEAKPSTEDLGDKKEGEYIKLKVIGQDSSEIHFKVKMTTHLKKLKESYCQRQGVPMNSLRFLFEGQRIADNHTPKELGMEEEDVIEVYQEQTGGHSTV
DNMT1 block – inhibitors of human DNMT1. P26358. inhibition (reported as % activation of signal), % at 10 µM. hit rate 0.83% among 360,000. DNMT1 molecular beacon, Hinp1I cleavage, fluorescence; in the data active = inhibition above about 50%
LMPTP block – LMPTP (human) inhibition. P24666. recombinant LMPTP-A, OMFP fluorogenic substrate, fluorescence intensity. inhibition, % at 20 µM. hit rate 0.22% among 360,000;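 active = compounds that cut the enzyme signal by at least half of the control window in the single-dose screen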;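 note: plate controls were DMSO wells with enzyme plus substrate for no effect and substrate without enzyme for full effect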
Target sequence (P24666 whole entry, looked up): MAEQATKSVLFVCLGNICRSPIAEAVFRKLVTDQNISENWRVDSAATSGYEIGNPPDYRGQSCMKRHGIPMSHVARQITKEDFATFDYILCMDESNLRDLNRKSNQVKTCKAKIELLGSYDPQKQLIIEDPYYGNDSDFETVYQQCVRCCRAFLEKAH
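Material: LMPTP-A; amount: 0.625 nM enzyme; doses: single 20 µM dose; times: reaction 50 min, room temperature, dark; technique: fluorescence intensity of OMFP turnover product; benchmarks: no-enzyme and uninhibited controls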
Scp1 inh – Scp-1 (human) phosphatase inhibition; Q9GZU7; Recombinant Scp1, phosphopeptide, malachite green phosphate absorbance; inhibition, % at 20 µM; hit rate 0.88% among 340,000; AID 493091;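 active = inhibition above about 50% at 20 µM, limit read from the data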;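 note: plate controls were DMSO wells with enzyme for no effect and wells lacking enzyme for full effect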
Target sequence (Q9GZU7 76-261 limits assumed): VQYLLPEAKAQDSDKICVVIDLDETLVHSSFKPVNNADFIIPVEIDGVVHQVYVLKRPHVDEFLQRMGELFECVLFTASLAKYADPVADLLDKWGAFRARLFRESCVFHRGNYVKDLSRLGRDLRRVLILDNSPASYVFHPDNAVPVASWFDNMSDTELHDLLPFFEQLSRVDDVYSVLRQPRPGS
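Material: truncated SCP-1 phosphatase (76-261aa) / Buffer or medium: 50 mM Tris acetate pH 5.5, 0.005% Tween-20, 10 mM MgCl2 / Compound dosing: one concentration, 20 µM, with 1.0% DMSO / Incubation: 45 min room-temperature reaction, 5 min colour, 30 min stabiliser / Detection: colorimetric free-phosphate detection, absorbance 630 nm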
NadD conf – NadD (S. aureus) inhibition, single concentration confirmation. hit rate 13% among 2,000. purified S. aureus NadD, colorimetric enzyme assay. inhibition, % at 20 µM. shares compounds with NadD block; in the data active = inhibition mostly above about 42%, no sharp cut-off; inactive = mostly below about 42%
Starred values were filed as active, the others as inactive.

For COc1ccc(/C=C2\SC(=S)N(C(Cc3ccccc3)C(=O)O)C2=O)cc1 (stereo unspecified) the results were STEP inh 7, NadD block 8, SUMO1 PPI mod -14, DNMT1 block 3, LMPTP block 0 and Scp1 inh -4.
N#C/C(=C/c1ccc(F)cc1)c1nnc(NC(=O)c2ccccc2)s1 was read as STEP inh 6, NadD block 36*, SUMO1 PPI mod 21, DNMT1 block 9, LMPTP block 3, Scp1 inh -14 and NadD conf 4.
`COc1cc(OC)cc(-c2c(-c3cccs3)c3cc(-c4ccn[nH]4)ccc3n2C)c1` gave STEP inh -1, NadD block 38*, SUMO1 PPI mod 17, DNMT1 block -26, LMPTP block 0, Scp1 inh 6 and NadD conf 20.
`Nc1c(C(=O)N/N=C/c2ccccc2Cl)oc2nc(-c3ccccc3)cc(-c3ccco3)c12` gave STEP inh -2, NadD block 31*, SUMO1 PPI mod -12, DNMT1 block -7, LMPTP block 2, Scp1 inh -2 and NadD conf -4.
Cc1ccc(CN2CCC(CNS(=O)(=O)c3ccc(-c4ccc(=O)[nH]n4)s3)CC2)cc1 was read as STEP inh -1, NadD block 1, SUMO1 PPI mod -34, DNMT1 block -1, LMPTP block 1 and Scp1 inh -1.
`CCc1c(C(=O)N2CCCN(C)CC2)csc1C` gave STEP inh -3, NadD block -4, SUMO1 PPI mod 1, DNMT1 block 0, LMPTP block -2 and Scp1 inh -4.
`O=c1oc2ccccc2n1Cc1cccc(C(F)(F)F)c1` gave STEP inh 2, NadD block -3, SUMO1 PPI mod -4, DNMT1 block 4, LMPTP block 1 and Scp1 inh -14.
CCCc1cc(=O)[nH]c(SCC(=O)N2N=C(c3ccc(Cl)cc3)CC2c2ccco2)n1 (stereo unspecified) was read as STEP inh 13, NadD block 35*, SUMO1 PPI mod 6, DNMT1 block -2, LMPTP block 2, Scp1 inh 3 and NadD conf 50*.
For COCCn1c(N)c(C(=O)NCC2CCCO2)c2nc3ccccc3nc21 (stereo unspecified) the results were STEP inh 1, NadD block 0, SUMO1 PPI mod -2, DNMT1 block -18, LMPTP block 1 and Scp1 inh 0.
For O=C1NC[C@@H](CCCCN2C[C@H](Cc3ccc(O)cc3)N(CCC3CCCCC3)C(=O)C2=O)N(CC2CCCCC2)C1=O the results were NadD block 44*, SUMO1 PPI mod 7, LMPTP block 1 and NadD conf 47*.
For Cc1cccc(NC(=O)c2cc(NC(=O)c3ccccc3)ccc2N2CCCCC2)c1 the results were STEP inh 0, NadD block 32*, SUMO1 PPI mod 20, DNMT1 block 7, LMPTP block 2, Scp1 inh -7 and NadD conf 20.
Screening Cc1ccc(Nc2nnc(SC/C(O)=C(\C#N)c3nc4ccccc4[nH]3)s2)c(C)c1 returned STEP inh -2, NadD block 56*, SUMO1 PPI mod 24, DNMT1 block -20, LMPTP block 1, Scp1 inh -5 and NadD conf 61*.
Screening C[C@H](CO)N1C[C@H](C)[C@@H](CN(C)C(=O)c2ccc3ccn(C)c3c2)OCc2cn(nn2)CCCC1=O returned STEP inh 1, NadD block -2, SUMO1 PPI mod 3, DNMT1 block 4 and LMPTP block -3.
`COc1ccccc1NS(=O)(=O)c1cccc(-n2c(O)c(C=Nc3ccccc3C(=O)O)c3ccccc3c2=O)c1` gave STEP inh 3, NadD block 31*, SUMO1 PPI mod 20, DNMT1 block -2, LMPTP block 3, Scp1 inh -14 and NadD conf 54*.
`C=CCOc1ccc(C2/C(=C(\O)c3ccc4c(c3)OCCO4)C(=O)C(=O)N2CCCN2CCOCC2)cc1` (stereo unspecified) gave STEP inh 0, NadD block 44*, SUMO1 PPI mod 6, DNMT1 block 8, LMPTP block 16, Scp1 inh -1 and NadD conf 30.
`O=C1N/C(=N\N=C\c2ccc3ncccc3c2)SC1Cc1ccc(SC(F)F)cc1` (stereo unspecified) gave STEP inh 2, NadD block 33*, SUMO1 PPI mod 2, DNMT1 block 2, LMPTP block 1, Scp1 inh 4 and NadD conf 10.
`COc1ccc2c(Cl)c(C(=O)NCCCn3ccnc3)sc2c1Cl` gave STEP inh 10, NadD block 36*, SUMO1 PPI mod -3, DNMT1 block 25, LMPTP block 15, Scp1 inh -4 and NadD conf 7.
Screening O=C(COC(=O)C1CCN(c2ccc(C(F)(F)F)cn2)CC1)Nc1cc(F)ccc1F returned STEP inh -1, NadD block 5, SUMO1 PPI mod -1, DNMT1 block 0, LMPTP block 3 and Scp1 inh -4.
`O=c1ccn([C@@H]2O[C@H](CNCc3ccccc3OCc3ccc(Cl)cc3Cl)[C@@H](O)[C@H]2O)c(=O)[nH]1` gave STEP inh 1, NadD block -10, SUMO1 PPI mod -1, DNMT1 block -1 and LMPTP block -1.
CC(C)C[C@@H](CNC(=O)OC(C)(C)C)NC(=O)c1nc[nH]c1C(=O)N[C@@H](CC(C)C)C(=O)CNC[C@H](CC(C)C)NC(=O)c1nc[nH]c1C(=O)N[C@@H](Cc1c[nH]c2ccccc12)C(=O)OC(C)(C)C was read as STEP inh -3, NadD block 30*, SUMO1 PPI mod 4, DNMT1 block -19, LMPTP block -2, Scp1 inh -2 and NadD conf 5.
For Cn1c2ccccc2c(=O)c2ccc(NCCc3cccs3)cc21 the results were STEP inh 0, NadD block 36*, SUMO1 PPI mod 15, DNMT1 block 27, LMPTP block 14, Scp1 inh 14 and NadD conf 3.
`COc1ccc(/C=C2\Sc3ccc(C(=O)NCCN4CCCCCC4)cc3N(C)C2=O)cc1` gave STEP inh 7, NadD block 47*, SUMO1 PPI mod -50, DNMT1 block 18, LMPTP block 5, Scp1 inh 0 and NadD conf 8.
For Cc1nc(SCC(=O)c2cc3ccccc3oc2=O)c(C#N)c(-c2ccccc2)c1C(=O)Nc1ccccc1 the results were STEP inh 2, NadD block 28*, SUMO1 PPI mod 2, DNMT1 block 46, LMPTP block 3, Scp1 inh -11 and NadD conf -6.
For Cc1ccc(NC(=S)N2CCC(N(C)CC3CCCO3)CC2)cc1C (stereo unspecified) the results were STEP inh 6, NadD block -3, SUMO1 PPI mod 4, DNMT1 block 1, LMPTP block -1 and Scp1 inh 3.
